The values below come from ChEMBL document CHEMBL1811795, “Photolabile ubiquinone analogues for identification and characterization of quinone binding sites in proteins” (Bioorg Med Chem, 2010).

For data set [1], the system named is Bacillus subtilis. The experiment in a line: Inhibition of Bacillus subtilis Succinate-ubiquinone oxidoreductase using Q0 as substrate. In outline:
(§1)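 Succinate:quinone reductase of purified B. subtilis Complex II, read as DCPIP reduction at 600 nm. Conditions: 20 mM succinate, 50 mM potassium phosphate pH 7.4, 1 mM KCN, 0.1 mM EDTA, room temperature, quinone starting the reaction. HQNO added at 10 µM final; percent inhibition recorded.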

The test system of data set [2] is Bacillus subtilis. The experiment in a line: Activity of Bacillus subtilis Succinate-ubiquinone oxidoreductase. In outline: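 Purified detergent-solubilized B. subtilis Complex II ([…]): succinate-driven DCPIP reduction followed at 600 nm, 20 mM succinate, quinone (50 mM as printed) as primary acceptor, 50 mM potassium phosphate pH 7.4 with 1 mM KCN and 0.1 mM EDTA, room temperature, started by quinone; Vmax reported.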

Data set [3] relates to Escherichia coli. Put plainly: Activity of Escherichia coli WrbA. In outline:
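Purified E. coli WrbA in 20 mM potassium phosphate pH 7.2, room temperature, with 100 µM FMN, 200 µM NADH and 200 µM quinone; NADH oxidation followed at 340 nm; Vmax reported.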

Data set [4] has as its system Rhodobacter capsulatus. Put plainly: Activity of Rhodobacter capsulatus NADH-ubiquinone oxidoreductase. In outline: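 R. capsulatus membranes (aerobic, dark, 32 °C growth) assayed for NADH:quinone reductase at 25 °C: 50 mM Tris–Cl pH 8, 10 mM KCl, 5 mM MgCl2, 0.2 µg/mL gramicidin A, 150 µM NADH. Quinone varied 0.2–3 Km; Michaelis–Menten fit of initial rates gives apparent Km and Vmax. NADH oxidation read at 340 nm.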

The subject of data set [5] is Bacillus subtilis. Put plainly: Inhibition of photo labeled detergent solubilized succinate:ubiquinone oxidoreductase activity in Bacillus subtilis measured in dark. An outline of the steps:
(§2)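 Purified Complex II (5 µM, detergent) with 10–75 µM azidoquinone in 50 mM potassium phosphate, 1 mM EDTA, pH 7.4, illuminated on ice with mid-wavelength UV at 7 cm; timed aliquots held dark on ice. SQR activity then measured within 1 h by DCPIP reduction with Q1 as acceptor.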

For data set [6], the system named is Bacillus subtilis. The experiment in a line: Inhibition of Bacillus subtilis Succinate-ubiquinone oxidoreductase using Q1 as substrate. In outline: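 Purified B. subtilis Complex II (from a strain overproducing it, solubilised in dodecylmaltoside), 5 µM, in 50 mM potassium phosphate, 1 mM EDTA, pH 7.4. Illuminated on ice with mid-wavelength UV at 7 cm, with 10–75 µM azidoquinone. Samples held dark on ice, then assayed within 1 h: succinate:Q1 reductase, read as DCPIP reduction at 600 nm, room temperature.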

Data set [7] deals with Rhodobacter capsulatus. Put plainly: Inhibition of Rhodobacter capsulatus NADH-ubiquinone oxidoreductase using DMB as substrate.
In data set [8] the test system is Rhodobacter capsulatus. Put plainly: Inhibition of Rhodobacter capsulatus NADH-ubiquinone oxidoreductase using Q1 as substrate.
In data set [9] the test system is Rhodobacter capsulatus. The experiment in a line: Inhibition of Rhodobacter capsulatus NADH-ubiquinone oxidoreductase using AzQ0 as substrate.
Data set [10] has as its system Rhodobacter capsulatus. The experiment in a line: Inhibition of Rhodobacter capsulatus NADH-ubiquinone oxidoreductase using AzQ1 as substrate.
The subject of data set [11] is Rhodobacter capsulatus. Put plainly: Inhibition of Rhodobacter capsulatus NADH-ubiquinone oxidoreductase using DAzB as substrate.
For data set [12], the system named is Rhodobacter capsulatus. Put plainly: Inhibition of Rhodobacter capsulatus NADH-ubiquinone oxidoreductase using Q0 as substrate.
The nature of data set [13]: Photo stability of the compound assessed as decomposition at 500 uM after 10 mins of UV-illumination. Format: physicochemical.
Data set [14] relates to Rhodobacter capsulatus. Put plainly: Activity of Rhodobacter capsulatus NADH-ubiquinone oxidoreductase at 50 uM UV-illuminated compound. In outline:
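R. capsulatus membranes incubated with 50 µM previously UV-illuminated azidoquinone, then NADH:O2 reductase (NADH oxidase) activity measured. Runs without additions and with the unmodified quinone were done in parallel.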

Data set [15] relates to Bacillus subtilis. The experiment in a line: Inhibition of Bacillus subtilis Succinate-ubiquinone oxidoreductase using AzQ0 as substrate. An outline of the steps: as §1
Data set [16] deals with Escherichia coli. Put plainly: Inhibition of photo labeled Escherichia coli WrbA activity at 50 uM. The conditions noted are these: TDE = time-dependent effect. In outline: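 WrbA (10 µM) with 50 µM azidoquinone in 20 mM potassium phosphate pH 7.2, on ice, under mid-wavelength UV light at 7 cm; aliquots taken over time and kept dark on ice. Activity then read within 1 h as NADH oxidation at 340 nm with 100 µM FMN, 200 µM NADH and 200 µM quinone.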

Data set [17] has as its system Bacillus subtilis. Put plainly: Inhibition of photo labeled detergent solubilized succinate:ubiquinone oxidoreductase activity of respiratory chain in Bacillus subtilis after 5 mins of UV-illumination. In outline: as §2
For data set [18], the system named is Rhodobacter capsulatus. The experiment in a line: Activity of Rhodobacter capsulatus NADH-ubiquinone oxidoreductase at 50 uM post UV-illuminated compound.
In data set [19] the test system is Rhodobacter capsulatus. The experiment in a line: Inhibition of NADH:Q1 reductase activity of Rhodobacter capsulatus NADH-ubiquinone oxidoreductase at 20 uM after 5 mins of UV-illumination. An outline of the steps: (§3)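 R. capsulatus membranes, 1 mg/mL protein in Bis–Tris propane buffer pH 6.8, preincubated 5 min in the dark with about 20 µM azidoquinone. Then illuminated with mid-wavelength UV at 7 cm, 4 °C, in a quartz cuvette. Where stated, 5 µM NADH was added (with KCN) before illumination. NADH:Q1 reductase assayed straight after: 340 nm, 25 °C, Tris–Cl pH 8.0, 5 mM KCN, 100 µM Q1, 150 µM NADH, gramicidin.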

Data set [20] relates to Rhodobacter capsulatus. The experiment in a line: Inhibition of NADH:Q1 reductase activity of Rhodobacter capsulatus NADH-ubiquinone oxidoreductase at 20 uM after 5 mins of UV-illumination in presence of 5 uM NADH. In outline: as §3
The subject of data set [21] is Rhodobacter capsulatus. The experiment in a line: Inhibition of NADH:Q1 reductase activity of Rhodobacter capsulatus NADH-ubiquinone oxidoreductase at 20 uM. The conditions noted are these: TDE = time-dependent effect. In outline:
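Membranes in Buffer A (50 mM Bis–Tris propane pH 6.8, 20 mM KCl, 10 mM MgCl2) at 1 mg/mL protein, preincubated 5 min dark with ~20 µM azidoquinone, UV-illuminated up to 10 min at 7 cm, 4 °C. NADH:Q1 reductase then read at 340 nm, 25 °C, pH 8.0 Tris–Cl with 5 mM KCN, 100 µM Q1, 150 µM NADH.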

Data set [22] relates to Rhodobacter capsulatus. The experiment in a line: Inhibition of NADH:ferricyanide reductase activity of Rhodobacter capsulatus NADH-ubiquinone oxidoreductase at 20 uM after 20 mins of UV-illumination.

Active and inactive are the calls of the source. The calls are words filed in the database; no cut-off is given here.

As usually defined, the Km is the substrate concentration at which the rate is half of its maximum. The term Vmax denotes the top rate of the reaction or transport when substrate is in excess. The term inhibition denotes the drop in the measured response relative to a control, in per cent. As to `COC1=C(OC)C(=O)C(C)=CC1=O`, the Imax in the data set with Bacillus subtilis [1] was 88%. Besides, in the data set on Bacillus subtilis [2], the Vmax (microM/min/mg) was found to be 2.19. Further, in the data set with Escherichia coli [3], the Vmax (microM/min/mg) is 684. In addition, in the data set with Rhodobacter capsulatus [4], the Km came to 75 µM and the Vmax was determined as 0.37 µmol/min/mg. Also, the inhibition result in the data set on Bacillus subtilis [5] was “inactive”.
For `COC1=C(OC)C(=O)C(CC=C(C)C)=C(C)C1=O`, the Vmax (microM/min/mg) with Bacillus subtilis [2] was 2.52; with Escherichia coli [3], less than 10. The Imax with Bacillus subtilis [6] turned out to be 90%. Also, the Km in the data set with Rhodobacter capsulatus [4] turned out to be 23 µM. Besides, the Vmax with Rhodobacter capsulatus [4] was 0.67 µmol/min/mg. Further, the inhibition entry in the data set with Bacillus subtilis [5] was “inactive”.
Turning to `C=C(C)[C@H]1Cc2c(ccc3c2O[C@@H]2COc4cc(OC)c(OC)cc4[C@@H]2C3=O)O1`, the Imax in the data set on Rhodobacter capsulatus [7] was found to be 63%; in the data set on Rhodobacter capsulatus [8], 68%; with Rhodobacter capsulatus [9] it was 53%; with Rhodobacter capsulatus [10] it was 79%; in the data set with Rhodobacter capsulatus [11], 53%; in the data set on Rhodobacter capsulatus [12], 48%.
In the case of `COC1=C(OC)C(=O)C(N=[N+]=[N-])=C(C)C1=O`, the Vmax (microM/min/mg) worked out at 3.72 with Bacillus subtilis [2] and 724 in the data set with Escherichia coli [3]. Moreover, the Stability entry in data set [13] is listed as “Stable”. Moreover, the inhibition in the data set on Rhodobacter capsulatus [14] is 20%; in the data set with Escherichia coli [16], “tde”. The compound also displayed an Imax in the data set with Bacillus subtilis [15] of 89%. In addition, the Michaelis constant (Km) in the data set with Rhodobacter capsulatus [4] came to 52 µM. Also, the Vmax in the data set with Rhodobacter capsulatus [4] turned out to be 0.58 µmol/min/mg. Besides, the inhibition result with Bacillus subtilis [5] was “inactive”. The inhibition result with Bacillus subtilis [17] was “Active”.
On to `CC1=CC(=O)C(N=[N+]=[N-])=C(C)C1=O`, for which the inhibition result with Rhodobacter capsulatus [18] and in the data set with Bacillus subtilis [5] was “inactive” throughout. Further, the Vmax (microM/min/mg) in the data set with Bacillus subtilis [2] came to 4.72; in the data set on Escherichia coli [3], 464. Besides, the Stability result in data set [13] is reported as “Unstable”. For the same compound, the Km with Rhodobacter capsulatus [4] came out at 86 µM. Besides, the Vmax in the data set with Rhodobacter capsulatus [4] was 0.59 µmol/min/mg.
Regarding `CC1=CC(=O)C=C(C)C1=O`, in the data set with Bacillus subtilis [2], the Vmax (microM/min/mg) is 3.99. Also, the Vmax (microM/min/mg) in the data set on Escherichia coli [3] amounted to 546. Moreover, in the data set on Rhodobacter capsulatus [4], the Km stood at 100 µM and the Vmax turned out to be 0.35 µmol/min/mg. Moreover, the inhibition result in the data set with Bacillus subtilis [5] is “inactive”.
Consider `[N-]=[N+]=NC1=CC(=O)C=CC1=O`, for which the inhibition result with Rhodobacter capsulatus [19] and in the data set with Rhodobacter capsulatus [20] was “Active” in each case.
`COC1=C(OC)C(=O)C(CCCCCN=[N+]=[N-])=C(C)C1=O`: the inhibition entry in the data set on Rhodobacter capsulatus [21] is “tde”; in the data set with Rhodobacter capsulatus [14], 20%. For the same compound, the Vmax (microM/min/mg) with Bacillus subtilis [2] stood at 2.57. For the same compound, the inhibition result with Rhodobacter capsulatus [22] and in the data set with Bacillus subtilis [5] was “inactive” each time. Moreover, in the data set with Rhodobacter capsulatus [4], the Km worked out at 21 µM. In the data set with Rhodobacter capsulatus [4], the maximal velocity (Vmax) amounted to 0.35 µmol/min/mg.
Turning to `C/C=C(\C)[C@H](O)[C@H](C)/C=C(C)/C=C/C/C(C)=C/Cc1nc(OC)c(OC)c(O)c1C`, the Imax with Rhodobacter capsulatus [7] was determined as 75%; with Rhodobacter capsulatus [8], 73%; in the data set with Rhodobacter capsulatus [9], 68%; in the data set on Rhodobacter capsulatus [10], 79%; with Rhodobacter capsulatus [11], 71%; with Rhodobacter capsulatus [12], 68%.
